From PubChem
Yeast lifespan up – compounds extending yeast replicative lifespan, primary screen, S. cerevisiae, OD615; actives 0.68% (n = 130,000); S. cerevisiae growth with nicotinamide; deaD strain in restrictive glucose medium; AID 775, 2007; inhibition of the nicotinamide effect, % at 10 µM;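 active = inhibition above a set limit, placed 3 SD over the median of all compounds, cut at about 26% in these data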;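 also: 0% = nicotinamide-treated wells and 100% = cells grown without nicotinamide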
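System: Modified budding yeast, DeaD strain | Buffer or medium: Restrictive glucose medium | Also added: 1.5 mM nicotinamide | Doses: 10 µM single point, 0.25% DMSO | Schedule: 48 h compound exposure at 30 °C, humidified | Detection: Absorbance at 615 nm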
Measles CPE – compounds protecting cells from measles virus cytopathic effect, primary screen, measles RdRp inhibitor project, single point, MLSMR library, absorbance. actives 1.5% (n = 140,000). protection (pct of control), % at 4 µM. Measles virus-infected cells, CPE protection; in the data active = protection mostly above about 24%, no sharp cut-off; inactive = mostly below about 26%
RAM network inh – inhibitors of the yeast RAM network, primary screen, dse1pr::URA3 reporter, 5-FOA selection; inhibition, % at 50 µM; S. cerevisiae dse1pr::URA3 reporter, 5-FOA growth OD615, 2 d; analog-sensitive cbk1-as2 kinase mutant strain; actives 1.8% (n = 190,000);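 active = inhibition above a set limit, 3 SD over mean compound inhibition, cut at about 8.4% in these data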;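 also: 0% = DMSO-only wells with no growth and 100% = 10 µM 1-NA-PP1 full growth; inhibition rescues growth on 5-FOA so higher OD means more RAM inhibition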
BB579 growth dn – growth inhibitors of yeast BB579 in restrictive medium, primary screen, yeast lifespan-shortening project, S. cerevisiae | OD615, 48 h | actives 0.51% (n = 140,000) | inhibition, % at 10 µM | AID 804, 2007;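 active = inhibition above a set limit, 3 SD over the mean compound inhibition, cut at about 44% in these data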
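Assay system – yeast BB579 (DeaD) · Dosing – single compound dose of 10 µM, 0.25% DMSO final · Detection – OD615 turbidity measurement · Buffer or medium – CSMM-D restrictive synthetic medium containing dextrose (glucose) · Benchmarks – positive control amphotericin B 10 µg/mL · Incubation – 48 h exposure, 30 °C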
* marks the source's active call; other numbers are inactive results; x = not tested or not shown. An excerpt weighted towards active compounds, which were near 3.6% of everything screened.

SMILES	Yeast lifespan up	Measles CPE	RAM network inh	BB579 growth dn
COc1ccc(N(C(=O)COc2cccc(C)c2)S(=O)(=O)c2ccc(C)cc2)cc1	19.0	3.1	9.7*	-43.8
Cc1cccc(NC(=O)c2sc(C)nc2C)c1	x	17.8	-1.1	-15.9
CCOC(=O)c1ccc(NC(=O)N2CCN(Cc3ccccc3)CC2)cc1	x	x	-1.5	x
O=[N+]([O-])c1cc(Cc2ccccc2)cc(C=Nc2ccc(N3CCOCC3)cc2)c1O	-10.0	13.7	-0.1	99.6*
Cc1ccc(S(=O)(=O)CNC(=S)c2cccc(Cl)c2)cc1	-5.8	43.2*	-0.4	11.0
CSc1cccc(NC(=O)C2(S(=O)(=O)c3ccc(C)cc3)CC2)c1	x	x	0.8	x
COc1cc(/C=c2\sc3nc(-c4ccncc4)nn3c2=O)ccc1OC(C)=O	32.6*	7.1	1.4	-38.8
COc1ccccc1-c1cc(C(=O)NCCc2ccccc2)no1	-13.3	2.1	4.6	-55.5
O=C(Cn1nc(-c2ccccc2)ccc1=O)Nc1ccc(N2CCN(C(=O)c3cccs3)CC2)cc1	x	x	4.4	x
CC(C)CCn1c(Oc2ccccc2Cl)nc2c1c(=O)n(C)c(=O)n2C	5.5	49.2*	4.0	-33.9
CN1C(=O)c2oc3ccccc3c(=O)c2C1c1ccccn1 (configuration not stated)	31.2*	13.0	0.0	-4.6
COc1ccc(/C=N/NC(=O)c2nc(-c3ccccc3)cc(-c3ccccc3)n2)cc1OC	-1.7	4.9	10.2*	-16.7
Cc1nccc(-c2ccc(-n3cnc4ccccc43)cc2)n1	-15.1	28.6*	1.9	-66.3
c1ccc(CN=C2NN=C(c3ccccc3)CS2)cc1	x	x	4.8	x
Cc1cc(C)nc(SCc2cc(=O)c(OC(=O)c3ccc(Cl)c([N+](=O)[O-])c3)co2)n1	29.6*	2.0	1.9	-20.8
Cc1cccc(C)c1NC(=O)CCn1cnc2ccccc2c1=O	x	x	3.6	x
Cc1ccc(C)c(SCC(=O)Nc2cc(C)nn2-c2ccc(F)cc2)c1	0.8	10.3	8.6*	-9.4
COc1ccc(C2NC(c3ccc(OC)c(OC)c3OC)C(C)C(=O)C2C)c(OC)c1OC (configuration not stated)	-2.5	6.9	-0.1	-24.5
Cc1ccccc1C(=O)NC1CCN(CC(=O)Nc2ccc3c(c2)OCO3)CC1	x	x	0.5	x
COc1cccc(CC(=O)N[C@@H](CCSC)c2nc3ccccc3[nH]2)c1	x	x	1.1	x
Cc1ccc(Cc2ccc(C(=O)NNC(N)=S)o2)cc1	x	x	0.1	x
O=c1[nH]c(Cc2ccccn2)nc2scc(-c3ccccc3Cl)c12	x	x	2.5	x
CCOc1ccccc1C(=O)N1CCN(c2ccc(C(F)(F)F)cn2)CC1	x	x	1.5	x
COc1ccc(/C=C(\C#N)C(=O)N2CCOCC2)cc1Br	48.3*	13.1	1.6	-13.7
O=C(COc1ccccc1)Nc1ccccc1Oc1ccccc1	1.9	10.1	1.7	-16.9
SMILES	Yeast lifespan up	Measles CPE	RAM network inh	BB579 growth dn
Cc1ccc(NC(=O)CC(=O)NCCN2CCOCC2)cc1	-10.6	9.0	3.5	-7.3
CCSc1nnc(NC(=O)CSc2nc(C)cc(C)n2)s1	35.9*	14.5	2.0	-39.1
NC(=O)COC(=O)CC(NC(N)=O)c1ccc(Cl)cc1 (configuration not stated)	0.7	36.9*	0.6	-36.7
N=c1occ(C(=O)c2cc(F)ccc2O)cc1C(=O)NC1CCCCC1	x	x	4.2	x
CCOC(=O)CNNC(=O)Nc1ccc(Cl)c(Cl)c1	-7.1	20.6*	-0.1	8.9
COc1ccc(-n2c(SCC(=O)NC3CCCCC3)nc3ccsc3c2=O)cc1	1.1	24.4	9.1*	-35.0
Cc1cc(OC(=O)C(c2ccccc2)c2ccccc2)c([N+](=O)[O-])c(=O)[nH]1	2.1	3.2	1.6	-25.1
CC(C)(C)C1CCc2[nH]nc(C(=O)O)c2C1 (configuration not stated)	62.0*	22.0	0.9	-32.9
COc1ccc(N(CC(=O)N2CCN(C)CC2)S(C)(=O)=O)cc1OC	-23.7	50.5*	0.5	17.1
Oc1ccc(CCC2CCCCN2Cc2nc(C3CC3)no2)cc1 (configuration not stated)	x	x	0.8	x
COc1ccc(-n2nc(C(=O)NCC(=O)NCc3ccco3)c3ccccc3c2=O)c(OC)c1	-23.9	9.0	5.3	-41.2
COc1ccccc1-c1nnc(SCC(=O)Nc2c(Cl)cccc2Cl)o1	-10.9	16.1	0.3	-19.1
Cc1ccc(F)cc1NC(=O)C1CC(=O)N(CCc2ccccc2)C1 (configuration not stated)	x	x	-1.3	x
COc1ccc(NC(C)=O)cc1NC(=O)c1ccc(C#N)cc1	x	x	0.1	x
COc1ccc(OC)c2sc(NNC(=O)C3COc4ccccc4O3)nc12 (configuration not stated)	x	x	2.8	x
O=S(=O)(Nc1nc2ccccc2nc1Cl)c1ccccc1	30.0*	19.0	-0.2	-4.0
Cn1c(=O)c2c(nc(SCc3nn[nH]n3)n2Cc2ccccc2F)n(C)c1=O	-5.8	4.9	10.3*	-20.9
Cc1ccc(NC(=O)CN(c2ccc(Cl)cc2)S(=O)(=O)c2cc([N+](=O)[O-])ccc2Cl)c(C)c1	x	x	5.1	x
COc1ccc(C(CC(=O)c2ccccc2)S(=O)(=O)c2ccc(C)cc2)cc1 (configuration not stated)	-15.3	4.0	9.8*	-19.5
COC(=O)C(C)NC(=O)CNS(=O)(=O)c1ccc(F)cc1 (configuration not stated)	x	x	1.9	x
O=C(Nc1ncc2c(n1)-c1ccccc1OC2)c1ccc(F)cc1	x	x	0.6	x
Clc1cccc(CSc2nnc(-c3c[nH]c4ccccc34)o2)c1	-21.1	4.9	10.1*	-25.4
COc1ccc(C2CC(c3ccccc3)=NN2S(=O)(=O)c2ccc(C)cc2)c(OC)c1 (configuration not stated)	6.8	3.6	5.5	4.4
COc1ccc(C(=O)CSc2nnc(C(CO)NC(=O)c3ccc(OC)cc3)n2C)cc1 (configuration not stated)	-10.6	8.8	10.7*	-20.2
Nc1nc(-c2ccc(Cl)cc2)c(N=Nc2ccc(S(=O)(=O)N3CCOCC3)cc2)s1	5.0	6.3	9.3*	-8.1
COc1ccc(NC(=O)c2ccsc2NC(C)=O)cc1	x	x	3.7	x
Cc1ccc(C)c(S(=O)(=O)N2CCN(CC(=O)NC(=O)NCc3ccco3)CC2)c1	x	x	-0.4	x
Cc1cc(N2CCN(c3cccc(C)c3C)CC2)nc(-c2ccccc2)n1	x	22.7	-2.6	66.6*
